Assay results as given in ChEMBL document CHEMBL1772951, “Synthesis of some novel benzofuran-2-yl(4,5-dihyro-3,5-substituted diphenylpyrazol-1-yl) methanones and studies on the antiproliferative effects and reversal of multidrug resistance of human MDR1-gene transfected mouse lymphoma cells in vitro” (Eur J Med Chem, 2011).
≈ marks a conversion by molar mass, not a printed value.

Experiments:
[1] = biological target: ATP-dependent translocase ABCB1 (Homo sapiens, UniProt P08183); assay: Inhibition of human MDR1 expressed in mouse L5178Y cells assessed as rhodamine 123 accumulation at 20 ug/ml preincubated for 10 mins before rhodamine 123 challenge measured after 20 mins by flow cytometry relative to wild type; format: cell-based
Chain of ATP-dependent translocase ABCB1 (P08183 whole entry): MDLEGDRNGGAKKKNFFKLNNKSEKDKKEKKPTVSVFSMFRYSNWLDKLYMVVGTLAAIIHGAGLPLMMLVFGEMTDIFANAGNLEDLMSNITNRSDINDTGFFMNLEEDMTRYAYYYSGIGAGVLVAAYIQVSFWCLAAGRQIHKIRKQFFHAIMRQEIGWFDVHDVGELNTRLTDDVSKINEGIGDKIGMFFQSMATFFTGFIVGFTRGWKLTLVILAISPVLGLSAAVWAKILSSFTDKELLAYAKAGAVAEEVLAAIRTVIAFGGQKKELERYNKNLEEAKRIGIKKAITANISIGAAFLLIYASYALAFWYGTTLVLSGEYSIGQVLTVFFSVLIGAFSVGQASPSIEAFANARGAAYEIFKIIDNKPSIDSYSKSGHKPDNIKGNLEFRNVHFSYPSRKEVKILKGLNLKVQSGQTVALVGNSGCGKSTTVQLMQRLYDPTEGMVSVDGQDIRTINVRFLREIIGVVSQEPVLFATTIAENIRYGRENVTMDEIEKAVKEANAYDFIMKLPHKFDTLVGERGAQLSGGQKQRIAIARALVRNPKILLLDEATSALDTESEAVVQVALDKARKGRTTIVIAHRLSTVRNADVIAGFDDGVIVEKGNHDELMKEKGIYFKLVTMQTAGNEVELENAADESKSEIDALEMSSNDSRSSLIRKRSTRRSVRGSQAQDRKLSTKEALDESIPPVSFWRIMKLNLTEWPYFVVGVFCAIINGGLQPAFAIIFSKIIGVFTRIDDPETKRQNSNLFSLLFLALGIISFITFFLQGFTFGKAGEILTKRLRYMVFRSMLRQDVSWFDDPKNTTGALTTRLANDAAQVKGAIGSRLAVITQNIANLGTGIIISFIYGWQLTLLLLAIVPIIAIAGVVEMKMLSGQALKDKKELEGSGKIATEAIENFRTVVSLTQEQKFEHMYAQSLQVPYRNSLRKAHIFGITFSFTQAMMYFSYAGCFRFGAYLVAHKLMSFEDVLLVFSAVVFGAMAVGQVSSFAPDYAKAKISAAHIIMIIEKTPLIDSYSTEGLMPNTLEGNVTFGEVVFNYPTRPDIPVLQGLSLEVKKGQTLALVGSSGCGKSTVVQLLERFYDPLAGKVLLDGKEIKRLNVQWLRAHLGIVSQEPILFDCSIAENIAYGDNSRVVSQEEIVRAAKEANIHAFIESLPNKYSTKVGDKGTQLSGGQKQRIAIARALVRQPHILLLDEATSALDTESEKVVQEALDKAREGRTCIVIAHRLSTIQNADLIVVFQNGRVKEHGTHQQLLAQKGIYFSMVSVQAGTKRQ
Method in brief: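 L5178Y cells were transfected with human MDR1 via pHa MDR1/A retrovirus and kept under 60 ng/ml colchicine, alongside parental cells, in McCoy's 5A with 10% horse serum at 37 °C, 5% CO₂. Cells at 2 × 10⁶/ml in serum-free medium got compound for 10 min at room temperature, then rhodamine 123 for 20 min at 37 °C. Cells were washed twice and read by flow cytometry, with verapamil as positive control. FAR = (MDR treated/MDR control)/(parental treated/parental control). One representative experiment, 1 × 10⁴ cells.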

[2] = test system: L5178Y MDR1-transfected mouse lymphoma cells (Mus musculus); assay: Antiproliferative activity against mouse MDR1-transfected L5178Y lymphoma cells after 72 hrs by MTT assay; details: L5178Y MDR1, 72 h

RFU [1] | IC50 [2] [µg/mL] | SMILES
18.8 | 7.58 (≈ 20.7 µM) | O=C(c1cc2ccccc2o1)N1N=C(c2ccccc2)CC1c1ccccc1 (centres undefined)
7.59 | 16.6 (≈ 43.6 µM) | Cc1ccc(C2CC(c3ccccc3)=NN2C(=O)c2cc3ccccc3o2)cc1 (centres undefined)
15.18 | 4.87 (≈ 11.8 µM) | O=C(c1cc2ccccc2o1)N1N=C(c2ccccc2)CC1c1ccc([N+](=O)[O-])cc1 (centres undefined)
29.9 | 6.89 (≈ 16.2 µM) | COc1ccc(C2CC(c3ccccc3)=NN2C(=O)c2cc3ccccc3o2)cc1OC (centres undefined)
20.06 | 9.94 (≈ 25.8 µM) | O=C(c1cc2ccccc2o1)N1N=C(c2ccccc2)CC1c1ccc(F)cc1 (centres undefined)
8.34 | 5.13 (≈ 12.8 µM) | O=C(c1cc2ccccc2o1)N1N=C(c2ccccc2)CC1c1ccc(Cl)cc1 (centres undefined)
16.1 | 6.22 (≈ 15.5 µM) | O=C(c1cc2ccccc2o1)N1N=C(c2ccccc2)CC1c1ccccc1Cl (centres undefined)
26.77 | 4.57 (≈ 11.5 µM) | COc1ccc(C2CC(c3ccccc3)=NN2C(=O)c2cc3ccccc3o2)cc1 (centres undefined)
6.77 | 13.6 (≈ 34 µM) | O=C(c1cc2ccccc2o1)N1N=C(c2ccc(Cl)cc2)CC1c1ccccc1 (centres undefined)
2.9 | 8.5 (≈ 19.5 µM) | O=C(c1cc2ccccc2o1)N1N=C(c2ccc(Cl)cc2)CC1c1ccc(Cl)cc1 (centres undefined)
5.85 | 5.74 (≈ 13.3 µM) | COc1ccc(C2CC(c3ccc(Cl)cc3)=NN2C(=O)c2cc3ccccc3o2)cc1 (centres undefined)
12.61 | 34.1 (≈ 76.5 µM) | O=C(c1cc2ccccc2o1)N1N=C(c2ccc(Cl)cc2)CC1c1ccc([N+](=O)[O-])cc1 (centres undefined)
6.02 | 44.8 (≈ 103 µM) | O=C(c1cc2ccccc2o1)N1N=C(c2ccc(Cl)cc2)CC1c1ccccc1Cl (centres undefined)
5.87 | 6.29 (≈ 13.6 µM) | COc1ccc(C2CC(c3ccc(Cl)cc3)=NN2C(=O)c2cc3ccccc3o2)cc1OC (centres undefined)
15.82 | 11.8 (≈ 30.6 µM) | O=C(c1cc2ccccc2o1)N1N=C(c2ccc(F)cc2)CC1c1ccccc1 (centres undefined)
6.96 | > 50 | O=C(c1cc2ccccc2o1)N1N=C(c2ccc(F)cc2)CC1c1ccc(Cl)cc1 (centres undefined)
8.72 | 23 (≈ 55.5 µM) | COc1ccc(C2CC(c3ccc(F)cc3)=NN2C(=O)c2cc3ccccc3o2)cc1 (centres undefined)
12.58 | > 50 | O=C(c1cc2ccccc2o1)N1N=C(c2ccc(F)cc2)CC1c1ccc([N+](=O)[O-])cc1 (centres undefined)
16.94 | 45.2 (≈ 108 µM) | O=C(c1cc2ccccc2o1)N1N=C(c2ccc(F)cc2)CC1c1ccccc1Cl (centres undefined)
16.22 | > 50 | COc1ccc(C2CC(c3ccc(F)cc3)=NN2C(=O)c2cc3ccccc3o2)cc1OC (centres undefined)
10.52 | > 50 | Cc1ccc(C2CC(c3ccc(F)cc3)=NN2C(=O)c2cc3ccccc3o2)cc1 (centres undefined)
14.56 | > 50 | O=C(c1cc2ccccc2o1)N1N=C(c2ccc(F)cc2)CC1c1ccc(F)cc1 (centres undefined)
